Measured values from ChEMBL document CHEMBL4622947, “Synthesis and anti-inflammatory activity of 2-oxo-2H-chromenyl and 2H-chromenyl-5-oxo-2,5-dihydrofuran-3-carboxylates” (Bioorg Med Chem Lett, 2020).
The source made the active and inactive calls. The rule behind the calls is not given here.

Experiments:
[1] = Cytotoxicity against human U937 cells assessed as cell viability at 20 uM relative to control; type: cell-based, U-937; conditions: read-out: Activity
U-937 [2] = assay: Antiinflammatory activity in human U937 cells assessed as inhibition of PMA/LPS-stimulated IL-6 production at 20 uM after 24 hrs by ELISA; type: functional, cell-based
U-937 [3] = assay: Antiinflammatory activity in human U937 cells assessed as inhibition of PMA/LPS-stimulated TNFalpha production at 20 uM after 24 hrs by ELISA relative to control; type: functional; conditions: U-937, 24 h
How it was run: (§1)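 TNF-α from U937 cells was quantified by ELISA. Percent inhibition was read at 20 μM, and IC50 (μM) was reported as mean ± error.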

U-937 [4] = assay: Antiinflammatory activity in human U937 cells assessed as inhibition of PMA/LPS-stimulated TNFalpha production after 24 hrs by ELISA; type: functional, cell-based; conditions: U-937, 24 h; how it was run: as §1
Mus musculus [5] = assay: Antiinflammatory activity in BALB/c mouse assessed as inhibition of LPS-induced IL6 production at 100 mg/kg, administered for 3 days followed by LPS stimulation by ELISA; type: functional, organism-based
How it was run: (§2)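 BALB/c mice were pre-treated with 100 mg/kg test compound for three consecutive days, then challenged with LPS at 10 mg/kg IP. Serum TNF-α and IL-6 were measured by ELISA and compared with LPS-only and vehicle control groups. Values are mean ± S.E.M., n = 5.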

Mus musculus [6] = assay: Antiinflammatory activity in BALB/c mouse assessed as inhibition of LPS-induced TNFalpha production at 100 mg/kg, administered for 3 days followed by LPS stimulation by ELISA; type: functional, organism-based; how it was run: as §2
U-937 [7] = assay: Antiinflammatory activity in human U937 cells assessed as inhibition of PMA/LPS-stimulated TNFalpha production at 1 uM after 24 hrs by ELISA relative to control; type: functional; conditions: U-937, 24 h

CCOC(=O)C1=C(OCC)C(=O)OC1C1=C(Cl)c2c(ccc(C)c2C)OC1 (configuration not stated)
viability at 20 µM [1]: 85.2% | inhibition (U-937 [2]): inactive | inhibition at 20 µM (U-937 [3]): 29.7%

CCOC(=O)C1=C(OCC)C(=O)OC1C1=C(Cl)c2ccccc2OC1 (configuration not stated)
viability at 20 µM [1]: 88.9% | inhibition (U-937 [2]): inactive | inhibition at 20 µM (U-937 [3]): 50.6%

CCOC(=O)C1=C(OCC)C(=O)OC1c1c(Cl)c2cc(C)cc(C)c2oc1=O (configuration not stated)
viability at 20 µM [1]: 96.8% | inhibition (U-937 [2]): inactive | IC50 (U-937 [4]): 1110 nM | inhibition at 20 µM (U-937 [3]): 80.2%

COC(=O)C1=C(OC)C(=O)OC1c1c(Cl)c2cc(C)ccc2oc1=O (configuration not stated)
viability at 20 µM [1]: 84.3% | inhibition (U-937 [2]): inactive | inhibition at 20 µM (U-937 [3]): 14.8%

CCOC(=O)C1=C(OCC)C(=O)OC1c1c(Cl)c2cc(Cl)ccc2oc1=O (configuration not stated)
inhibition (Mus musculus [5]): Active | viability at 20 µM [1]: 90.7% | inhibition (U-937 [2]): inactive | IC50 (U-937 [4]): 423 nM | inhibition (Mus musculus [6]): Active | inhibition at 20 µM (U-937 [3]): 97.1%

COC(=O)C1=C(OC)C(=O)OC1C1=C(Cl)c2c(ccc(C)c2C)OC1 (configuration not stated)
inhibition (Mus musculus [5]): Active | viability at 20 µM [1]: 92.1% | inhibition (U-937 [2]): inactive | IC50 (U-937 [4]): 142 nM | inhibition (Mus musculus [6]): Active | inhibition at 20 µM (U-937 [3]): 70.4%

COC(=O)C1=C(OC)C(=O)OC1c1c(Cl)c2cc(Cl)ccc2oc1=O (configuration not stated)
viability at 20 µM [1]: 93.1% | inhibition (U-937 [2]): inactive | IC50 (U-937 [4]): 6240 nM | inhibition at 20 µM (U-937 [3]): 75%

CCOC(=O)C1=C(OCC)C(=O)OC1c1c(Cl)c2cc(Br)ccc2oc1=O (configuration not stated)
viability at 20 µM [1]: 83% | inhibition (U-937 [2]): inactive | IC50 (U-937 [4]): 47 nM | inhibition at 20 µM (U-937 [3]): 91%

COC(=O)C1=C(OC)C(=O)OC1C1=C(Cl)c2ccccc2OC1 (configuration not stated)
viability at 20 µM [1]: 88.1% | inhibition (U-937 [2]): inactive | IC50 (U-937 [4]): 18700 nM | inhibition at 20 µM (U-937 [3]): 95.5%

COC(=O)C1=C(OC)C(=O)OC1c1c(Cl)c2ccccc2oc1=O (configuration not stated)
viability at 20 µM [1]: 78.3% | inhibition (U-937 [2]): inactive | inhibition at 20 µM (U-937 [3]): 27.1%

CCOC(=O)C1=C(OCC)C(=O)OC1C1=C(Cl)c2ccc(C)c(C)c2OC1 (configuration not stated)
viability at 20 µM [1]: 89.9% | inhibition (U-937 [2]): inactive | inhibition at 20 µM (U-937 [3]): 23.3%

COC(=O)C1=C(OC)C(=O)OC1C1=C(Cl)c2ccc3ccccc3c2OC1 (configuration not stated)
viability at 20 µM [1]: 80.2% | inhibition (U-937 [2]): inactive | inhibition at 20 µM (U-937 [3]): 29.1%

CCOC(=O)C1=C(OCC)C(=O)OC1c1c(Cl)c2cc(-c3ccccc3)ccc2oc1=O (configuration not stated)
viability at 20 µM [1]: 83.1% | inhibition (U-937 [2]): inactive | inhibition at 20 µM (U-937 [3]): 20%

COC(=O)C1=C(OC)C(=O)OC1C1=C(Cl)c2cc(C)ccc2OC1 (configuration not stated)
viability at 20 µM [1]: 88.5% | inhibition (U-937 [2]): inactive | inhibition at 20 µM (U-937 [3]): 35.6%

COC(=O)C1=C(OC)C(=O)OC1c1c(Cl)c2cc(C)c(C)cc2oc1=O (configuration not stated)
viability at 20 µM [1]: 75.9% | inhibition (U-937 [2]): inactive | inhibition at 20 µM (U-937 [3]): 34.9%

CCOC(=O)C1=C(OCC)C(=O)OC1C1=C(Cl)c2ccc3ccccc3c2OC1 (configuration not stated)
viability at 20 µM [1]: 83.6% | inhibition (U-937 [2]): inactive | inhibition at 20 µM (U-937 [3]): 4.1%

CCOC(=O)C1=C(OCC)C(=O)OC1c1c(Cl)c2ccccc2oc1=O (configuration not stated)
viability at 20 µM [1]: 75.9% | inhibition (U-937 [2]): inactive | inhibition at 20 µM (U-937 [3]): 40.7%

CCOC(=O)C1=C(OCC)C(=O)OC1C1=C(Cl)c2cc(Br)ccc2OC1 (configuration not stated)
viability at 20 µM [1]: 87.2% | inhibition (U-937 [2]): inactive | IC50 (U-937 [4]): 3260 nM | inhibition at 20 µM (U-937 [3]): 73.3%

COC(=O)C1=C(OC)C(=O)OC1c1c(Cl)c2cc(Br)ccc2oc1=O (configuration not stated)
viability at 20 µM [1]: 85.3% | inhibition (U-937 [2]): inactive | IC50 (U-937 [4]): 70 nM | inhibition at 20 µM (U-937 [3]): 76.9%

COC(=O)C1=C(OC)C(=O)OC1C1=C(Cl)c2cc(Cl)ccc2OC1 (configuration not stated)
viability at 20 µM [1]: 84.6% | inhibition (U-937 [2]): inactive | inhibition at 20 µM (U-937 [3]): 19.4%

CCOC(=O)C1=C(OCC)C(=O)OC1C1=C(Cl)c2cc(C)c(C)cc2OC1 (configuration not stated)
viability at 20 µM [1]: 93.4% | inhibition (U-937 [2]): inactive | IC50 (U-937 [4]): 11200 nM | inhibition at 20 µM (U-937 [3]): 96.1%

CCOC(=O)C1=C(OCC)C(=O)OC1C1=C(Cl)c2cc(C)ccc2OC1 (configuration not stated)
viability at 20 µM [1]: 81.6% | inhibition (U-937 [2]): inactive | inhibition at 20 µM (U-937 [3]): 6.4%

COC(=O)C1=C(OC)C(=O)OC1c1c(Cl)c2cc(C)cc(C)c2oc1=O (configuration not stated)
viability at 20 µM [1]: 86.1% | inhibition (U-937 [2]): inactive | inhibition at 20 µM (U-937 [3]): 44.9%

COC(=O)C1=C(OC)C(=O)OC1c1c(Cl)c2cc(-c3ccccc3)ccc2oc1=O (configuration not stated)
viability at 20 µM [1]: 82.3% | inhibition (U-937 [2]): inactive | inhibition at 20 µM (U-937 [3]): 44.2%

CCOC(=O)C1=C(OCC)C(=O)OC1c1c(Cl)c2cc(C)ccc2oc1=O (configuration not stated)
viability at 20 µM [1]: 79.8% | inhibition (U-937 [2]): inactive | inhibition at 20 µM (U-937 [3]): 32.3%

C[C@]12C=CC(=O)C=C1CC[C@@H]1[C@@H]2[C@@H](O)C[C@@]2(C)[C@H]1CC[C@]2(O)C(=O)CO [PREDNISOLONE]
inhibition at 1 µM (U-937 [7]): 98% | IC50 (U-937 [4]): 33 nM

COC(=O)C1=C(OC)C(=O)OC1C1=C(Cl)c2cc(Br)ccc2OC1 (configuration not stated)
viability at 20 µM [1]: 94.3% | inhibition (U-937 [2]): inactive | IC50 (U-937 [4]): 13000 nM | inhibition at 20 µM (U-937 [3]): 80.2%

COC(=O)C1=C(OC)C(=O)OC1C1=C(Cl)c2ccc(C)c(C)c2OC1 (configuration not stated)
viability at 20 µM [1]: 93.8% | inhibition (U-937 [2]): inactive | inhibition at 20 µM (U-937 [3]): 45.7%

COC(=O)C1=C(OC)C(=O)OC1C1=C(Cl)c2cc(C)c(C)cc2OC1 (configuration not stated)
viability at 20 µM [1]: 90.7% | inhibition (U-937 [2]): inactive | inhibition at 20 µM (U-937 [3]): 49.7%

CCOC(=O)C1=C(OCC)C(=O)OC1c1c(Cl)c2cc(C)c(C)cc2oc1=O (configuration not stated)
viability at 20 µM [1]: 79% | inhibition (U-937 [2]): inactive | inhibition at 20 µM (U-937 [3]): 26.8%

CCOC(=O)C1=C(OCC)C(=O)OC1C1=C(Cl)c2cc(Cl)ccc2OC1 (configuration not stated)
viability at 20 µM [1]: 79.4% | inhibition (U-937 [2]): inactive | IC50 (U-937 [4]): 10600 nM | inhibition at 20 µM (U-937 [3]): 75.9%
